From PubChem BioAssay
ARFGAP1 inh: rat ARFGAP1 inhibition; Arfgap1-stimulated ARF1 GTP hydrolysis, GDP FP detection; inhibition, % at 16.5 µM; 360,000 compounds, 0.26% hits;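 active = inhibition above a per-plate limit, mean inhibition of low control wells plus 3 SD, cut at about 25% in these data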;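 note: 0% = DMSO wells with enzyme and 100% = wells lacking Arfgap1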
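Assay system: Rat Arfgap1 GAP domain (His6, aa 1-136), purified enzyme | Buffer or medium: HEPES 25 mM pH 7.5, NaCl 150 mM, MgCl2, DTT | Schedule: GTP hydrolysis reaction 2 h at 25 °C | Signal: FP of antibody-bound GDP Alexa 633 tracer, ex 620/em 688 nm | Measure: Percent inhibition of Arfgap1-stimulated GTP hydrolysis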
pPAFAH inh: inhibitors of human plasma PAF acetylhydrolase (pPAFAH) | 330,000 compounds, 1.5% hits | Q13093 | inhibition, % at 3.39 µM | recombinant pPAFAH, FP-rhodamine probe fluorescence polarization | AID 463082;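 active = inhibition above the mean inhibition across the screen plus 3 SD, cut at about 25% in these data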;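 note: inhibitors block binding of the rhodamine activity-based probe so polarization drops; 0% = enzyme with DMSO and 100% = wells lacking pPAFAH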
Target sequence (Q13093 whole entry, looked up): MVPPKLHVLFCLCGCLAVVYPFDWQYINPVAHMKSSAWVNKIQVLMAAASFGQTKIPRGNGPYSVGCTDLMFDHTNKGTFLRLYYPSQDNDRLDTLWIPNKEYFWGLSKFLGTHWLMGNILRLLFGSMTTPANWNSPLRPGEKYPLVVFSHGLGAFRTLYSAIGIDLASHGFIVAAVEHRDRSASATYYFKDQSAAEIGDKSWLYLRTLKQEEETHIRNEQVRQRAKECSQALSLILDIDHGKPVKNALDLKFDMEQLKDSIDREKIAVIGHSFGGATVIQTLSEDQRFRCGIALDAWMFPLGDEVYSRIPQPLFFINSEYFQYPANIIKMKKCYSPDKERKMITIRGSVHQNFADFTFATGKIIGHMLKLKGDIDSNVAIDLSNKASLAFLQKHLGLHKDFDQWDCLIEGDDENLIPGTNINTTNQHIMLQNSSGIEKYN
PAFAH2 inh: inhibitors of human PAFAH2 | recombinant PAFAH2, FP-rhodamine activity probe, fluorescence polarization | inhibition, % at 3.39 µM | Q99487 | 340,000 compounds, 0.99% hits;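 active = inhibition above the mean over all tested compounds plus 3 SD, cut at about 30% in these data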;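 note: inhibitors block probe labeling of enzyme so polarization drops; 0% = enzyme with DMSO and 100% = wells lacking PAFAH2 protein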
PAFAH1B2 FP inh: PAFAH1B2 (human) inhibition; 340,000 compounds, 1.2% hits; AID 492953; inhibition, % at 3.39 µM; recombinant PAFAH1B2, FP-rhodamine activity probe, fluorescence polarization; P68402;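 active = inhibition above the mean of all tested compounds plus 3 SD, cut at about 24% in these data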;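 note: 0% = enzyme with DMSO and 100% = wells lacking PAFAH1B2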
PAFAH1B3 inh: blocks human PAF acetylhydrolase 1B catalytic subunit 3; 340,000 compounds, 0.28% hits; recombinant PAFAH1B3, FP-rhodamine probe, fluorescence polarization; inhibition, % at 3.39 µM;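 active = inhibition above the screen-wide average of all tested compounds plus 3 SD, cut at about 25% in these data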;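 note: 0% = enzyme with DMSO only and 100% = wells lacking PAFAH1B3 protein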
Target sequence (Q15102 whole entry, looked up): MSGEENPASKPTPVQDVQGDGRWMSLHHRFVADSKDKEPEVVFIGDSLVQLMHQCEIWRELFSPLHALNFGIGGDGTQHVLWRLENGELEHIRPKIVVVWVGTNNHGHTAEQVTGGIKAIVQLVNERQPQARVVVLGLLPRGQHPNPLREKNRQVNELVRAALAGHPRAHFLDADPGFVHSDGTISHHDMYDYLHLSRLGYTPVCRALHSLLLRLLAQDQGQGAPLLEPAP
ASAP1 inh: inhibitors of human ASAP1 ArfGAP activity | inhibition, % at 16.5 µM | Q9ULH1 | ASAP1-stimulated ARF1 GTP hydrolysis, GDP FP detection | 360,000 compounds, 0.19% hits; in the data active = inhibition above about 25%;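 note: 0% = vehicle with enzyme and substrate and 100% = no enzyme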
pPAFAH FP conf: pPAFAH (human) inhibition, confirmed; shares compounds with pPAFAH inh; recombinant pPAFAH, FP-Rh probe fluorescence polarization; inhibition, % at 3.39 µM; 2,300 compounds, 72% hits;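 active = mean inhibition of the triplicate above the hit cutoff set for the earlier primary screen, cut at about 25% in these data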;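 note: 0% = enzyme with DMSO and 100% = wells lacking pPAFAH enzyme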
Starred values were filed as active, the others as inactive; / = no result shown. This is a sample that favours compounds with a hit; in the whole collection about 2.7% have one here.

SMILES | ARFGAP1 inh | pPAFAH inh | PAFAH2 inh | PAFAH1B2 FP inh | PAFAH1B3 inh | ASAP1 inh | pPAFAH FP conf
Cc1cc2c(nc1C)CCCN2S(=O)(=O)c1c(C)noc1C | 5 | / | / | / | / | -5 | /
COc1ccc(-c2cc(=O)oc3c(O)c(O)ccc23)cc1 | 7 | 43* | 29 | 5 | 21 | 2 | 80*
COc1ccc(-n2nnnc2CNC(=O)c2c(-c3ccccc3Cl)noc2C)cc1 | -6 | / | / | / | / | -5 | /
CN1C(=O)[C@@]2(C3=C(CCCC3=O)OC3=C2C(=O)CC(C)(C)C3)c2ccccc21 | 7 | / | / | / | / | -1 | /
NNC(=O)c1cc2ccccc2cc1O | 12 | 43* | -4 | 5 | 10 | 7 | 1
CC(=O)N1CCc2c(sc(NC(=O)CS(=O)(=O)c3ccc(F)cc3)c2C#N)C1 | -3 | 43* | 12 | 6 | 14 | 0 | 7
O=C(CSc1nnc(CNC(=O)c2cccs2)o1)Nc1cccc(F)c1 | -2 | 0 | 2 | 7 | 4 | -2 | /
Cc1ccc(NC(=O)CSc2ncc(S(=O)(=O)c3ccccc3)c(=O)[nH]2)cc1C | 4 | 1 | 21 | 4 | 4 | -4 | /
COc1ccc([C@H]2CC(=O)C=C(c3ccc4ncccc4c3)C2)cc1OC | 8 | 2 | 2 | 2 | 5 | 15 | /
CCOC(=O)NC1(Nc2ccc(C)cc2)Oc2ccccc2O1 | 7 | 46* | 4 | 7 | 11 | 1 | 5
O=C(Nc1ccc2ccccc2c1)C(c1ccc(C(F)(F)F)cc1)n1c(=O)c(-c2cc3ccccc3[nH]2)nc2ccccc21 (stereo not drawn) | 16 | / | / | / | / | 11 | /
Cc1ccc(NC(=O)[C@@H](Cc2ccccc2)NC(=O)[C@H]2O[C@@H](n3ccc(=O)[nH]c3=O)[C@H](O)[C@@H]2O)cc1C | 13 | / | / | / | / | 10 | /
COc1ccnc(N2CCN(c3cccc(C(F)(F)F)c3)CC2)c1C#N | -2 | -1 | -3 | -4 | -4 | -5 | /
O=C(NCC(=O)N1CCN(c2ccccc2O)CC1)C1CCCCC1 | 7 | 37* | 24 | 2 | 8 | 8 | 24
CN(C)CCCNC(=O)c1c(N)[nH]c(C(=O)c2ccc(Br)cc2)c1-c1ccc(Br)cc1 | -4 | / | / | / | / | -1 | /
COc1ccc(CCN=C(N)NS(=O)(=O)c2ccccc2)cc1 | 17 | 2 | 8 | 1 | -2 | 4 | /
CN(C)c1ccc(N2C(=O)CSC2=S)cc1 | 11 | 37* | -9 | -3 | -10 | -6 | 0
COc1ccc(C(=O)CC(=O)C(=O)Nc2ccc([N+](=O)[O-])cc2C)cc1 | -7 | 48* | -8 | 6 | 15 | -6 | 8
Cc1c(C(C)(C)O)[nH]c2cc(C(F)(F)F)ccc12 | 15 | 1 | 2 | 7 | 1 | -6 | /
COc1cc(C=C2C(=O)c3ccccc3C2=O)cc(OC)c1 | -3 | 0 | 16 | -3 | 2 | -2 | /
COCc1cc(N2CCN(C(=O)OC(C)(C)C)C[C@H]2C)ccc1Br | 1 | / | / | / | / | -14 | /
Cn1c(C=O)c(-c2ccc3cc[nH]c3c2)c2ccccc21 | 6 | 3 | -9 | -4 | 4 | 11 | /
COC(=O)c1cc2c(c3c4cc(OC)ccc4n(S(=O)(=O)c4cccc(C)c4)c13)C(=O)N(C)C2 | -7 | / | / | / | / | -10 | /
Nc1ccc(N2CCN(C(=O)c3ccco3)CC2)cc1 | 1 | 37* | 0 | 1 | 6 | 0 | 6
Cc1cnc(CN(C)C(=O)c2ccc3oc(Cc4ccccc4)nc3c2)[nH]1 | 5 | -3 | 4 | 4 | 6 | -3 | /
SMILES | ARFGAP1 inh | pPAFAH inh | PAFAH2 inh | PAFAH1B2 FP inh | PAFAH1B3 inh | ASAP1 inh | pPAFAH FP conf
Cc1ccn2c(=O)nc(SCC(=O)c3ccc(Cl)cc3)nc2c1 | 19 | 25* | 6 | 6 | 4 | 3 | /
CC(=O)c1ccc(NC(=O)CSc2nnc(-c3ccco3)c(-c3ccco3)n2)cc1 | -3 | 46* | 27 | 2 | 17 | -3 | 15
Nc1nc(-c2ccc(NC(=O)c3ccco3)cc2)cs1 | -3 | 4 | 11 | 5 | 8 | -3 | /
Cc1cc(/C=C2\SC(=S)NC2=O)c(C)n1-c1cccc(O)c1 | 22 | 45* | 20 | 15 | 8 | 2 | 49*
O=C(O)c1ccc(/C=C2\SC(=S)N(NC(=O)c3ccccc3)C2=O)cc1 | -3 | 5 | -13 | -5 | -1 | 4 | /
O=C(Cc1ccc(Cl)cc1)Nc1ccc(N2CCCC2)cc1 | -4 | 1 | -2 | 8 | -2 | -8 | /
Cc1cc(C(=O)CN2C(=O)NC3(CCCc4sccc43)C2=O)c(C)n1-c1ccc(Cl)cc1 (stereo not drawn) | -1 | 40* | 2 | 2 | -4 | 5 | 42*
O=C(Oc1ccc(-c2ccccc2)cc1)N1CCOCC1 | -6 | 94* | 32* | 5 | -2 | -4 | 98*
COc1cc(/C=N/NC(=O)c2cccc(NC(=O)c3ccccc3C)c2)ccc1O | 6 | 8 | -3 | 9 | 14 | -2 | /
O=S1(=O)c2ccc(Br)cc2OC[C@H](c2ccccc2)N1Cc1ccccc1 | -2 | / | / | / | / | -5 | /
Cc1cc(C)nc(N/N=C/C2=C(N3CCOCC3)C(=C\c3ccc(Cl)cc3)/CC2)n1 | 1 | 62* | 11 | 5 | 8 | -5 | 98*
O=C1CC(N(O)c2ccccc2)C(=O)N1c1cc(Cl)cc(Cl)c1 (stereo not drawn) | -1 | 51* | -4 | 7 | 6 | 6 | 8
COC(=O)C1=C(CSc2nc3ccccc3s2)NC(=O)NC1c1ccc(F)cc1 (stereo not drawn) | 6 | 1 | -6 | -2 | -7 | 4 | /
CN(/N=C/c1ccc(O)cc1O)c1nc(-c2ccccc2)cc(-c2ccccc2)n1 | 18 | 37* | 3 | -2 | 16 | 3 | 10
CSc1nc(NS(=O)(=O)c2ccc(F)cc2F)nn1C | 13 | 0 | 10 | 1 | 5 | -6 | /
O=C(CCCCCN1C(=O)c2cccc3cccc(c23)C1=O)NCc1cccnc1 | -6 | 49* | / | / | / | 4 | 3
CC1=NN(c2ccccc2)C(=O)/C1=C/c1c(O)n(-c2ccc(F)cc2)[nH]c1=O | 1 | 54* | 48* | 47* | 44* | -1 | 53*
Cc1ccc(C(C)C)c(OCc2ccc(C(=O)N/N=C/c3ccc(O)c(O)c3)cc2)c1 | 9 | 61* | 14 | -1 | 34* | 13 | 84*
Cc1ccc(C)c(NC(=O)C2CCCN(S(=O)(=O)c3c(C)noc3/C=C/N(C)C)C2)c1 (stereo not drawn) | -3 | -1 | 0 | 3 | 7 | 2 | /
CN(CC(=O)Nc1ccc(F)cc1)C(=O)c1cc(-c2cccs2)nn1-c1ccccc1 | 7 | / | 6 | 4 | 0 | 1 | /
CC(=O)Nc1ccc(-c2csc(NC(=O)C3CC(=O)N(c4ccc5c(c4)OCCO5)C3)n2)cc1 (stereo not drawn) | -1 | 5 | 1 | 2 | 6 | 7 | /
